Data reported in ChEMBL document CHEMBL4665773, “Structure activity relationship exploration of 5-hydroxy-2-(3-phenylpropyl)chromones as a unique 5-HT receptor antagonist scaffold” (Bioorg Med Chem Lett, 2020).

What was measured:
[1] = biological target: T1, 5-hydroxytryptamine receptor 2B (Homo sapiens, UniProt P41595); test: Antagonist activity at 5HT2B receptor (unknown origin) by radioligand binding assay
[2] = biological target: T2, 5-hydroxytryptamine receptor 2C (Homo sapiens) (UniProt P28335); test: Antagonist activity at 5HT2C receptor (unknown origin) 10 uM by radioligand binding assay relative to control
T2 sequence (whole entry): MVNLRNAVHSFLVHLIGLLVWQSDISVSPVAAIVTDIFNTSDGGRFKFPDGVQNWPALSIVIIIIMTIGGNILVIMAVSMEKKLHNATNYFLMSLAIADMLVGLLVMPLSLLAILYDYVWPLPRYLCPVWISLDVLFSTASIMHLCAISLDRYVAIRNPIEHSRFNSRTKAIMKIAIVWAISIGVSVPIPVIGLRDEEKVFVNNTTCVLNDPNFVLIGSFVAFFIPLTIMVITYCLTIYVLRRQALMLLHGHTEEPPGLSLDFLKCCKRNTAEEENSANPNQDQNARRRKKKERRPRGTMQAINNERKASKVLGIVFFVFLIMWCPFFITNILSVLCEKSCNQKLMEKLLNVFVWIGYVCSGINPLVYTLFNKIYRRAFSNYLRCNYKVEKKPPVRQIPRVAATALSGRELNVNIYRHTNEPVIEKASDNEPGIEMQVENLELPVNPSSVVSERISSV

[3] = biological target: 5-hydroxytryptamine receptor 2A (Homo sapiens) (UniProt P28223); test: Antagonist activity at 5HT2A receptor (unknown origin) at 10 uM by radioligand binding assay relative to control
[4] = biological target: T1, 5-hydroxytryptamine receptor 2B; test: Antagonist activity at 5HT2B receptor (unknown origin) at 10 uM by radioligand binding assay relative to control
[5] = biological target: T3, 5-hydroxytryptamine receptor 2C (Homo sapiens, UniProt P28335); test: Antagonist activity at 5HT2C receptor (unknown origin) by radioligand binding assay
T3 sequence (P28335 whole entry): T2 sequence (whole entry)

[6] = biological target: T1, 5-hydroxytryptamine receptor 2B; test: Antagonist activity at 5-HT2B receptor (unknown origin) assessed as inhibition of 5HT-indued response by calcium mobilization assay; assay type: functional
Method in brief: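 Antagonist mode of the 5-HT2B calcium mobilization assay: 5-HT at 1.6 nM was challenged with various concentrations of test compound. Inhibition is expressed as pIC50.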

[7] = biological target: T1, 5-hydroxytryptamine receptor 2B; test: Agonist activity at 5-HT2B receptor (unknown origin) by calcium mobilization assay; assay type: functional
[8] = biological target: T1, 5-hydroxytryptamine receptor 2B; test: Agonist activity at 5-HT2B receptor (unknown origin) assessed as maximal response at 10 uM by calcium mobilization assay relative to 3 nM 5-HT; assay type: functional
Method in brief: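 Calcium mobilization read-out of agonism at 5-HT2B, with 5-HT as the reference agonist. Potency is expressed as pEC50. Maximal response to test compound at 10 μM is expressed relative to the maximal response to 5-HT at 3.0 nM.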

5-hydroxytryptamine receptor 2A (Homo sapiens), sequence (P28223 whole entry): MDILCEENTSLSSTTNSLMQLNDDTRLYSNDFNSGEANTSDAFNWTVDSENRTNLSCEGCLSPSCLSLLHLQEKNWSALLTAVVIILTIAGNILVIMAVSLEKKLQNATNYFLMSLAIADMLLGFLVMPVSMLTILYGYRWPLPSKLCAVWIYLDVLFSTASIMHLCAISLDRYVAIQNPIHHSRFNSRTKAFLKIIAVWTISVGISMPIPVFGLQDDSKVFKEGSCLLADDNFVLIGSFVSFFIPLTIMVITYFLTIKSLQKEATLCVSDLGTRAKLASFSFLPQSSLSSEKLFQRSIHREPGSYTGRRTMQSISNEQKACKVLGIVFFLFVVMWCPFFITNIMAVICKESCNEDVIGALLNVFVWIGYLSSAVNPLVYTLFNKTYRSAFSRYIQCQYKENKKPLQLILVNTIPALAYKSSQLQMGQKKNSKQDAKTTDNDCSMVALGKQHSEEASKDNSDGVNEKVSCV
T1 sequence (P41595 whole entry): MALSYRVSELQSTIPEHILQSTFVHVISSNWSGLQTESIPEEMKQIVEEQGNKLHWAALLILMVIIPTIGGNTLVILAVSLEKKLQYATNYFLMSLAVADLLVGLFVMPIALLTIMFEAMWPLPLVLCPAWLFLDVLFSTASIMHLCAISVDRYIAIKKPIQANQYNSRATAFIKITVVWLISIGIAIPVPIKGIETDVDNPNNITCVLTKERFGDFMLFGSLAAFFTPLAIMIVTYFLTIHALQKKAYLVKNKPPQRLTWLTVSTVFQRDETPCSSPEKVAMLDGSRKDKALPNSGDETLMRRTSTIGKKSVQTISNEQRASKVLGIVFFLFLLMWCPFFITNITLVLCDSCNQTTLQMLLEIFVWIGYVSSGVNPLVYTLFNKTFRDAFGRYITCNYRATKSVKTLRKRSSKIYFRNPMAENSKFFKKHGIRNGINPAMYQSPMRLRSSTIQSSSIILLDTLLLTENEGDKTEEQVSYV

| SMILES | Ki [1] | inhibition [2] | inhibition [3] | inhibition ([4]; filed as antagonist) | inhibition ([2]; filed as antagonist) | inhibition [4] | Ki [5] | IC50 [6] | EC50 [7] | Rmax [8] |
| --- | --- | --- | --- | --- | --- | --- | --- | --- | --- | --- |
| O=c1cc(CCCc2ccc(OC(F)(F)F)cc2)oc2cccc(O)c12 |  | 32.6% | -5% |  |  | 35.3% |  |  |  |  |
| COc1cccc(CCCc2cc(=O)c3c(O)cccc3o2)c1 |  |  | 9.8% | 69.3% | 67.4% |  |  |  |  |  |
| COc1ccc(CCCc2cc(=O)c3c(O)cccc3o2)cc1 |  |  | -1.6% | 75.3% | 87.9% |  |  |  |  |  |
| Cc1cccc(CCCc2cc(=O)c3c(O)cccc3o2)c1 | 2 µM |  | 14.4% | 57.7% | 59.4% |  | 3.16 µM |  |  |  |
| N#Cc1cccc(CCCc2cc(=O)c3c(O)cccc3o2)c1 | 0.0794 µM | 15.5% | 7.2% | 91.1% |  |  |  | 6.31 µM | 0.501 µM | 12% |

Second part, the compound after the results:

| Ki [1] | inhibition [2] | inhibition [3] | inhibition ([4]; filed as antagonist) | inhibition ([2]; filed as antagonist) | inhibition [4] | Ki [5] | IC50 [6] | EC50 [7] | Rmax [8] | SMILES |
| --- | --- | --- | --- | --- | --- | --- | --- | --- | --- | --- |
| 2.51 µM | 36% | 19.5% | 50% |  |  |  |  |  |  | O=c1cc(CCCc2ccc(C(F)(F)F)cc2)oc2cccc(O)c12 |
| 2.51 µM |  | 8.4% | 52.7% | 44.4% |  |  |  |  |  | O=c1cc(CCCc2cccc(F)c2)oc2cccc(O)c12 |
| 2.51 µM | 35.8% | 9.3% | 50.4% |  |  |  |  |  |  | O=c1cc(CCCc2ccc(Cl)cc2)oc2cccc(O)c12 |
| 1 µM |  | 8.7% | 65.8% | 43.5% |  |  |  |  |  | O=c1cc(CCCc2cccc(C(F)(F)F)c2)oc2cccc(O)c12 |
| 2 µM |  | 13.9% | 61.7% | 44.8% |  |  |  |  |  | O=c1cc(CCCc2cccc(Cl)c2)oc2cccc(O)c12 |
| 1.58 µM |  | 17.2% | 50% | 51.2% |  | 3.16 µM |  |  |  | Cc1ccc(CCCc2cc(=O)c3c(O)cccc3o2)cc1 |
|  | 33.9% | 14.2% | 49.2% |  |  |  |  |  |  | O=c1cc(CCCc2ccc(F)cc2)oc2cccc(O)c12 |
